Bioassay records (PubChem)
PG9 binder: PG9 antibody binding by small molecule; TR-FRET gp120-PG9 antibody binding; inhibition, % at 6.7 µM; hit rate 0.43% among 360,000; in the data active = inhibition above about 8.5%
NR1D1 modulator: Rev-erb alpha (human) modulation. hit rate 0.79% among 370,000. Rev-erbα–FITC-DNA binding, fluorescence polarization, 90 min. P20393. activity, % at 10 µM;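 active = activity above about 14%, limit read from the data; passing the limit was not always enough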;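 also: 0% = DMSO wells with 35 nM protein and 100% = DMSO wells with 750 nM protein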
Target sequence (P20393 whole entry, looked up): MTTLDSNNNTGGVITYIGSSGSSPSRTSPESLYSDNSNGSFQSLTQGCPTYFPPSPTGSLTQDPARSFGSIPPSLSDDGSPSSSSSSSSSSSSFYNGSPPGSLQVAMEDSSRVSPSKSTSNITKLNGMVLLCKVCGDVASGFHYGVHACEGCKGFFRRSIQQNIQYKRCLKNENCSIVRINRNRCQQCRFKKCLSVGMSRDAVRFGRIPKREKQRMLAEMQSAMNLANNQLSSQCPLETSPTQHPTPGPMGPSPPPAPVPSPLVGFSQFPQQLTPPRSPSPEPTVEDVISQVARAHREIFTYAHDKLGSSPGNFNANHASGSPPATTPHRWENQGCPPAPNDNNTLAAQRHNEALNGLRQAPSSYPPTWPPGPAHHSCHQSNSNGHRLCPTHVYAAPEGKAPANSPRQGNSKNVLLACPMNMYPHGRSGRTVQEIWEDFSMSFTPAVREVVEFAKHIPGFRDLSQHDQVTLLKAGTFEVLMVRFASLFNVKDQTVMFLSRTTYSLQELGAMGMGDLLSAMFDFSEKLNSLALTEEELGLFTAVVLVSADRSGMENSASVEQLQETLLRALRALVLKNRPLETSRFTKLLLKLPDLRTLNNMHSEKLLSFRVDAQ
NR2E3 ag-1: activates human NR2E3 receptor; Q9Y5X4; CHO-S Gal4-NCOR/VP16-NR2E3 two-hybrid, luciferase; inhibition of corepressor binding, % at 3.98 µM; hit rate 0.35% among 360,000; AID 602229;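 active = inhibition above the mean of all tested compounds plus 3 SD, cut at about 70% in these data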;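 also: 0% = DMSO with NR2E3 transfected cells and 100% = cells lacking NR2E3 construct; higher means lower luciferase signal from less NR2E3 corepressor binding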
NR2E3 ag-2: NR2E3 (human) agonism; GST-NR2E3/biotin-RetCOR TR-FRET, 1536-well; inhibition of corepressor binding, % at 4.78 µM; hit rate 0.12% among 320,000; AID 2300;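 active = percent inhibition above the cutoff of mean plus 3 SD of all tested compounds, set per screening campaign, cut at about 20% in these data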;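 also: 0% = DMSO wells and 100% = biotin wells as full block of FRET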
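Format: 1536-well format; test system: GST-NR2E3 and biotin-RetCOR proteins; read-out basis: percent inhibition of TR-FRET ratio; timing: 5 h incubation at 4 °C; detection: time-resolved FRET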
NR2E3 ag confirm: NR2E3 agonism confirmed in two-hybrid assay | shares compounds with NR2E3 ag-1 | CHO-S mammalian two-hybrid NR2E3-NCOR, luciferase luminescence | inhibition, % at 3.98 µM | hit rate 51% among 2,300 | AID 624378;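 active = average inhibition above a cutoff equal to the mean inhibition of all tested compounds plus one SD, cut at about 70% in these data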;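 also: 0% = DMSO in NR2E3 cells and 100% = DMSO in cells lacking NR2E3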
GAL4-VP16 luc: counter-screen for NR2E3 agonists: GAL4-VP16 reporter inhibitors | shares compounds with NR2E3 ag-1 | CHO-S GAL4-VP16 luciferase reporter, luminescence | inhibition, % at 3.98 µM | hit rate 29% among 2,300 | AID 624379;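 active = mean inhibition above a cutoff equal to the average over all tested compounds plus one standard deviation, cut at about 70% in these data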;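 also: luciferase from a UAS reporter driven by GAL4-VP16 transactivation; 0% = DMSO with VP16-transfected cells and 100% = DMSO with cells lacking VP16; higher means less reporter light so more repression of VP16 activity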
An asterisk follows results filed as active; x = no result shown. A selection: hits, their analogues and other compounds. The true share with any hit is near 1.5%.

SMILES | PG9 binder | NR1D1 modulator | NR2E3 ag-1 | NR2E3 ag-2 | NR2E3 ag confirm | GAL4-VP16 luc
CC(C)OCCCNc1nc2c(-c3ccccc3)nnn2c2ccccc12 | x | x | x | 6.0 | x | x
Cc1nc(CN(C)C(=O)c2cc(COc3ccc4ncccc4c3)on2)cs1 | 0.0 | 1.1 | 63.6 | -0.3 | 87.3* | 77.7*
COc1ccc(CNC(=O)c2cccc3c(-c4cccnc4)coc23)cc1OC | -0.8 | 1.2 | 97.0* | x | 96.3* | 89.0*
Cc1ccc(-n2nc3c(=O)n(C(C)C(=O)NCCCc4ccccc4)nc(C)c3c2C)cc1 (stereo not given) | -0.5 | 2.8 | 50.9 | -2.9 | 18.8 | 37.9
COc1ccc(C2C(C(=O)c3ccc(C)o3)=C(O)C(=O)N2Cc2cccnc2)cc1OC (stereo not given) | 7.8 | 0.5 | -11.2 | -0.1 | x | x
COc1cccc(S(=O)(=O)NC2CCN(C#N)C2)c1 (stereo not given) | 1.0 | -3.8 | 16.1 | 1.9 | x | x
CC(C)CCN1C(=O)COc2ccccc2C1c1nnnn1-c1ccc2c(c1)OCCO2 (stereo not given) | x | 4.9 | x | x | x | x
N#C/C(=C/c1ccc(Sc2nc3ccccc3[nH]2)o1)c1ccccc1F | -1.9 | 0.0 | 62.2 | -0.1 | 78.1* | 62.9
Cc1cc(C(=O)Nc2ccc(Cl)cc2)c(C)n1-c1ccccc1 | 0.3 | -2.1 | 88.5* | 1.4 | 82.1* | 55.2
O=C(CSc1nc2ccccc2c(=O)[nH]1)Nc1ccc(N2CCOCC2)c(Cl)c1 | -1.9 | 2.7 | 49.0 | 4.9 | 26.7 | 45.9
C=CCn1c(O)c(N=NC(=S)Nc2cccc(OC)c2)c2ccccc21 | -2.0 | -3.3 | 77.0* | -0.5 | 31.3 | 35.1
Cc1ccc(-n2ncc3c(SCc4cccc(C)c4)ncnc32)cc1 | -1.6 | -0.9 | -32.7 | 1.5 | x | x
COc1ccc(S[C@]2(C(=O)N(C)C)CC(=O)N(C(=O)/C=C/c3ccccc3)[C@@H]2c2ccc(OC)cc2)cc1 | x | 0.6 | x | x | x | x
COc1cccc(-n2cc(CN(C)Cc3nc(Cc4cccc(F)c4)no3)cn2)c1 | -1.8 | -5.8 | 1.4 | 2.6 | x | x
COc1ccc(CNC(=O)c2cc3cc(OC)ccc3oc2=O)cc1 | -1.4 | 1.0 | -10.8 | 0.8 | x | x
Cc1sc2ncnc(NCCc3ccc(S(N)(=O)=O)cc3)c2c1C | -0.3 | 5.1 | 89.3* | 2.1 | 93.5* | 77.0*
O=[N+]([O-])c1cccc(OC[C@@H](O)CN2CCC(C(O)(c3ccccc3)c3ccccc3)CC2)c1 | x | -4.3 | x | x | x | x
COCC1CCCCN1C(=O)c1cc(COc2ccc3ncccc3c2)on1 (stereo not given) | -1.7 | 6.5 | 103.9* | 6.4 | 91.1* | 76.4*
COc1ccc(CN(C)C(=O)c2cccc(S(=O)(=O)N3CCN(c4ccccc4)CC3)c2)c(OC)c1OC | -0.6 | 3.7 | 54.5 | 5.1 | 83.2* | 64.3
O=NN(CC(=O)NNc1ccccc1)CC(=O)NNc1ccccc1 | -0.8 | 2.1 | 73.4* | x | 73.8* | -2.1
Cc1ccc(N2CCN(S(=O)(=O)c3c(C)nc4scc(C)n4c3=O)CC2)c(C)c1 | -1.8 | 8.1 | 49.0 | -0.1 | 4.4 | 4.3
CCN1CCN(CCNC(=O)c2ccc(/C=C3\Sc4ccccc4N(Cc4ccccc4F)C3=O)cc2)CC1 | 0.3 | -3.0 | 47.9 | 1.0 | -11.2 | 34.6
COc1ccc(C(=O)c2sc(NC(C)C)nc2N)cc1OC | 1.2 | 1.1 | 59.2 | 2.9 | 36.6 | 10.3
Cc1ccc(C(=O)C2CCN(C(=O)c3ccc(C)cc3)CC2)cc1 | -0.7 | 0.2 | 54.5 | -1.6 | 31.6 | 27.2
Cn1c(SCc2cccc([N+](=O)[O-])c2)nc2ccccc2c1=O | -3.6 | -2.4 | 49.4 | 2.5 | 82.9* | 64.7
SMILES | PG9 binder | NR1D1 modulator | NR2E3 ag-1 | NR2E3 ag-2 | NR2E3 ag confirm | GAL4-VP16 luc
Cc1ccc(-n2nc3c(N4CCC(C(=O)NCc5ccccc5C)CC4)nnc(C)c3c2C)cc1 | x | x | 33.4 | -43.9 | x | x
CN(CC(=O)Nc1cccc(F)c1)C(=O)c1cc(S(=O)(=O)N2CCN(c3ccccc3)CC2)ccc1Cl | -0.6 | 0.8 | 53.6 | 2.0 | 36.9 | 43.8
Cc1cc(C(=O)CSc2nnc3ccccn23)c(C)n1-c1ccccc1 | 0.7 | -0.8 | 61.6 | -1.1 | 97.7* | -74.1
O=C(NC1CC1)C1C2C3C4CC5C3C5C4C12 (stereo not given) | 0.8 | -5.9 | -21.3 | 0.8 | x | x
Cc1ccc2[nH]ccc(=O)c2c1 | 2.3 | 7.6 | -17.6 | -0.8 | x | x
O=C(CN1C(=O)CCSc2ccccc21)Nc1ccc(Cl)c(Cl)c1 | x | -0.5 | x | x | x | x
O=C(NCc1ccncc1)Nc1ccc2c(c1)OCO2 | -0.9 | -4.0 | -6.7 | 1.5 | x | x
COc1ccc(NC(=O)C2Cc3c(-c4ccc5c(c4)OCO5)ccnc3O2)cc1OC (stereo not given) | 0.9 | -2.3 | 84.0* | x | 90.9* | 72.7*
COc1ccc(NC(=O)CSc2nc3sc(C)cc3c(=O)n2C)c(OC)c1 | -1.2 | -9.4 | 62.2 | -3.2 | 45.7 | 37.4
O=C(COC(=O)c1ccc(F)c(S(=O)(=O)N2CCOCC2)c1)c1ccc(Cl)cc1 | -1.4 | -0.1 | -13.4 | 3.4 | x | x
COc1ccc(CN(C)c2ccc(S(=O)(=O)N3CCN(C)CC3)cc2[N+](=O)[O-])cc1OC | 1.9 | -5.6 | 94.5* | 3.4 | 95.9* | 84.8*
Cc1cccc(N2CCN(C(=O)CCn3c(=S)[nH]c4cc5c(cc4c3=O)OCO5)CC2C)c1 (stereo not given) | -0.1 | 4.1 | 8.8 | -5.9 | x | x
C1=C(CCNc2ncnc3c2[nH]c2ccccc23)CCCC1 | -1.5 | -1.3 | 74.0* | -0.1 | 96.9* | 80.8*
COC(=O)[C@@]12CCCN1[C@H](c1ccc(-c3ccc(C(C)=O)cc3)c(OC)c1)[C@H]1C(=O)N(C)C(=O)[C@H]12 | 1.9 | 3.3 | -15.7 | -1.6 | x | x
Cc1ccnc(NC(=O)Cc2ccc(-c3ccccc3)cc2)c1 | -1.4 | 2.4 | 92.6* | 1.7 | 97.9* | -23.7
O=S(=O)(c1ccccc1)N1CCC(O)(CSc2ccc(Cl)cc2)CC1 | -0.6 | 1.2 | 78.4* | 0.9 | 95.2* | 79.4*
Cc1ccc(NS(=O)(=O)c2ccc3c(c2)NC(=O)CCS3)cc1C | 1.5 | 4.8 | 53.6 | -0.7 | -1.6 | 22.2
CCOC(=O)CC[C@H]1CC[C@]2(CCCN(Cc3ccccc3)C2)O1 | x | -4.7 | x | x | x | x
Cc1ccc(Nc2c(-c3ccccn3)nc3cc(C)ccn23)cc1 | -3.6 | 4.1 | 68.1 | 1.6 | 98.7* | 86.9*
C=CCOc1ccccc1CNc1ccc2c(c1)OCCO2 | x | x | 48.6 | -2.9 | 48.8 | -8.0
COc1ccccc1OCCNS(=O)(=O)c1ccc2oc3ccccc3c2c1 | -0.2 | 3.6 | 50.8 | -0.3 | 61.8 | 68.2
CCCCCCCCN1C(=O)[C@@H](CC(=O)NCCc2ccccc2OC)C[C@@]2(C(=O)OC)C1=C[C@H](COCc1ccccc1)O[C@@H]2C | x | 1.6 | x | x | x | x
Cc1cc(C)n(CCc2nc(-c3ccc(-c4ccccc4)cc3)cs2)n1 | -2.9 | -0.1 | -85.0 | 2.6 | x | x
CCOC(=O)c1cnc(SCC(=O)Nc2cc(OC)ccc2OC)nc1N | 1.5 | -2.2 | 68.7 | 1.7 | 45.3 | 66.5
CCN(CC)C(=O)c1cccc(-c2csc(C(C)(O)c3ccc(F)c(F)c3)n2)c1 (stereo not given) | x | x | 51.2 | x | 41.8 | 39.1
COc1ccc(-c2ncn(CCc3ccccc3OC)c2C(C)C)cc1 | 1.5 | 4.5 | x | x | x | x
